{"source": "paper PMC12569033", "about": "(Nature Communications, 2025)", "molecules": {"B1": {"name": "Drosophila insulin-like peptide 2 (peptide, UniProt Q9VT51 27-137, looked up)", "Insulin-like peptide 2": "TLCSEKLNEVLSMVCEEYNPVIPHKRAMPGADSDLDALNPLQFVQEFEEEDNSISEPLRSALFPGSYLGGVLNSLAEVRRRTRQRQGIVERCCKKSCDMKALREYCSVVRN"}, "B2": {"name": "Drosophila insulin-like peptide 5 (peptide, UniProt Q7KUD5 23-108, looked up)", "Insulin-like peptide 5": "ANSLRACGPALMDMLRVACPNGFNSMFAKRGTLGLFDYEDHLADLDSSESHHMNSLSSIRRDFRGVVDSCCRKSCSFSTLRAYCDS"}}, "key": {"dmIR wild-type (WT)": {"test_system": "dmIR wild-type (WT)", "assay": "Cell-based dmIR activation", "parameters": "species or system Drosophila melanogaster", "conditions": "10 min; for dmIR autophosphorylation, in words / Efficacy (signal in amplitude) relative to DILP5: dose response Fig. 1a; for Efficacy (signal in amplitude) relative to DILP5: of the efficacy/maximum of DILP5; for dmIR WT autophosphorylation on stimulation, in words: 100 nM, Fig. 2f, g"}, "[1]": {"molecular_target": "near-full-length dmIR (residues 1–50, 151–1675, D1519N) (Drosophila melanogaster) (UniProt P09208)", "assay": "cryo-EM structure"}, "dmIR Q1040A": {"test_system": "dmIR Q1040A", "assay": "dmIR autophosphorylation assay, Q1040A mutant", "format": "cell-based, Drosophila melanogaster", "conditions": "100 nM ligand, 10 min", "method_in_brief": "(§1)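 Site-directed dmIR point mutants (C-terminal MYC tag) were transfected into 293FT cells alongside WT. After 1 day, cells were serum-starved 16–18 h, then treated 10 min with 100 nM DILP2 or DILP5. Lysates were blotted with anti-pY1150/1151 and anti-Myc. pY-dmIR was normalized to total dmIR and expressed relative to WT with the same ligand. Data are mean ± sem of ≥3 independent experiments, analysed by two-way ANOVA with Dunnett test versus WT.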"}, "dmIR F1044A": {"test_system": "dmIR F1044A", "assay": "dmIR autophosphorylation assay, F1044A mutant", "format": "cell-based, Drosophila melanogaster", "conditions": "100 nM ligand, 10 min", "method_in_brief": "as §1"}, "dmIR R848A": {"test_system": "dmIR R848A", "assay": "dmIR autophosphorylation assay, R848A mutant", "format": "cell-based, Drosophila melanogaster", "conditions": "100 nM ligand, 10 min", "method_in_brief": "as §1"}, "dmIR D1251R": {"test_system": "dmIR D1251R", "assay": "dmIR autophosphorylation assay, D1251R mutant", "format": "cell-based, Drosophila melanogaster", "conditions": "100 nM ligand, 10 min", "method_in_brief": "(§2)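 Full-length wDah dmIR with a C-terminal MYC tag, mutated by site-directed mutagenesis, was transiently transfected into 293FT cells. After 1 day, cells were serum-starved for 16–18 h, then exposed to 100 nM synthetic DILP for 10 min. Lysates were immunoblotted for pY1548/1549 and Myc, and pY signal was normalized to total dmIR relative to WT receiving the same treatment. Independent experiments were analysed by two-way ANOVA with Dunnett's test, mean ± sem.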"}, "dmIR K1256A": {"test_system": "dmIR K1256A", "assay": "dmIR autophosphorylation assay, K1256A mutant", "format": "cell-based, Drosophila melanogaster", "conditions": "100 nM ligand, 10 min", "method_in_brief": "as §2"}, "Drosophila S2 cells": {"test_system": "Drosophila S2 cells", "conditions": "single peptide applied to cultured Drosophila S2 cells; cited from earlier work"}, "[2]": {"test_system": "glycogen phosphorylase; sterile 20-like kinase; tramtrack", "conditions": "cited from earlier work"}, "dmIR R657A": {"test_system": "dmIR R657A", "assay": "dmIR autophosphorylation assay, R657A mutant", "format": "cell-based, Drosophila melanogaster", "conditions": "100 nM DILP5, 10 min", "method_in_brief": "as §2"}, "dmIR Δ602–609": {"test_system": "dmIR Δ602–609", "assay": "dmIR autophosphorylation assay, Δ602–609 mutant", "format": "cell-based, Drosophila melanogaster", "conditions": "Δ602–609, 100 nM DILP5, 10 min", "method_in_brief": "as §2"}, "dmIR V889R": {"test_system": "dmIR V889R", "assay": "dmIR autophosphorylation assay, V889R mutant", "format": "cell-based, Drosophila melanogaster", "conditions": "100 nM DILP5, 10 min", "method_in_brief": "as §2"}, "dmIR S820R": {"test_system": "dmIR S820R", "assay": "dmIR autophosphorylation assay, S820R mutant", "format": "cell-based, Drosophila melanogaster", "conditions": "100 nM DILP5, 10 min", "method_in_brief": "as §2"}}, "note": "Entries after “also recorded” stand apart in the source; their conditions may differ.", "data": [{"molecule": "Drosophila insulin-like peptide 1 [DILP1]", "values": [{"measurement": "dmIR autophosphorylation, in words (Fig. 5f, g)", "setting": "dmIR wild-type (WT); 1000 nM DILP1, 100 nM DILP5 or combination", "result": "lower levels of dmIR autophosphorylation compared to DILP5"}, {"measurement": "dmIR autophosphorylation, in words", "setting": "dmIR wild-type (WT); 293FT", "result": "lowest level of dmIR autophosphorylation; also recorded: lowest efficacy in activating dmIR"}, {"measurement": "Efficacy (signal in amplitude) relative to DILP5", "setting": "dmIR wild-type (WT); 293FT", "result": "about 50%"}]}, {"molecule": "Drosophila insulin-like peptide 5 (DILP5) (ligand)", "values": [{"measurement": "stoichiometry N (DILP5 molecules per dmIR dimer)", "setting": "[1]", "result": 3}]}, {"molecule": "B1", "values": [{"measurement": "dmIR WT autophosphorylation on stimulation, in words", "setting": "dmIR wild-type (WT); 293FT", "result": "significantly increased autophosphorylation of dmIR WT"}, {"measurement": "dmIR autophosphorylation, in words", "setting": "dmIR wild-type (WT); 293FT", "result": "less effective than DILP5"}, {"measurement": "Efficacy (signal in amplitude) relative to DILP5", "setting": "dmIR wild-type (WT); 293FT", "result": "approximately 75%"}, {"measurement": "Effect of receptor mutation on ligand-induced activation, in words", "setting": "dmIR Q1040A", "result": "reduced receptor autophosphorylation"}, {"measurement": "Effect of receptor mutation on ligand-induced activation, in words", "setting": "dmIR F1044A", "result": "reduced receptor autophosphorylation"}, {"measurement": "Effect of receptor mutation on ligand-induced activation, in words", "setting": "dmIR R848A", "result": "reduced receptor autophosphorylation"}, {"measurement": "Effect of receptor mutation on ligand-induced activation, in words", "setting": "dmIR D1251R", "result": "defects in DILP5- or DILP2-dependent dmIR activation"}, {"measurement": "Effect of receptor mutation on ligand-induced activation, in words", "setting": "dmIR K1256A", "result": "defects in DILP5- or DILP2-dependent dmIR activation"}, {"measurement": "Phosphorylation of Akt (pAkt), in words", "setting": "Drosophila S2 cells", "result": "only stimulates an early spike of pAkt"}, {"measurement": "Protein phosphorylation changes, in words", "setting": "[2]", "result": "represses the phosphorylation of glycogen phosphorylase"}]}, {"molecule": "B2", "values": [{"measurement": "dmIR WT autophosphorylation on stimulation, in words", "setting": "dmIR wild-type (WT); 293FT", "result": "significantly increased autophosphorylation of dmIR WT"}, {"measurement": "Concentration at which saturation of dmIR autophosphorylation is observed", "setting": "dmIR wild-type (WT); 293FT", "result": 300, "unit": "nM"}, {"measurement": "dmIR autophosphorylation, in words", "setting": "dmIR wild-type (WT); 293FT", "result": "increased dmIR autophosphorylation in a dose-dependent manner; also recorded: higher levels of dmIR autophosphorylation"}, {"measurement": "Effect of receptor mutation on ligand-induced activation, in words", "setting": "dmIR Q1040A", "result": "reduced receptor autophosphorylation"}, {"measurement": "Effect of receptor mutation on ligand-induced activation, in words", "setting": "dmIR F1044A", "result": "reduced receptor autophosphorylation"}, {"measurement": "Effect of receptor mutation on ligand-induced activation, in words", "setting": "dmIR R848A", "result": "reduced receptor autophosphorylation"}, {"measurement": "Effect of receptor mutation on ligand-induced activation, in words", "setting": "dmIR R657A", "result": "impaired DILP5-induced activation of dmIR"}, {"measurement": "Effect of receptor mutation on ligand-induced activation, in words", "setting": "dmIR Δ602–609", "result": "impaired DILP5-induced activation of dmIR"}, {"measurement": "Effect of receptor mutation on ligand-induced activation, in words", "setting": "dmIR V889R", "result": "modest but statistically significant reduction in dmIR phosphorylation"}, {"measurement": "Effect of receptor mutation on ligand-induced activation, in words", "setting": "dmIR S820R", "result": "modest but statistically significant reduction in dmIR phosphorylation"}, {"measurement": "Effect of receptor mutation on ligand-induced activation, in words", "setting": "dmIR D1251R", "result": "defects in DILP5- or DILP2-dependent dmIR activation"}, {"measurement": "Effect of receptor mutation on ligand-induced activation, in words", "setting": "dmIR K1256A", "result": "defects in DILP5- or DILP2-dependent dmIR activation"}, {"measurement": "Phosphorylation of Akt (pAkt), in words", "setting": "Drosophila S2 cells", "result": "robust and sustained phosphorylation of Akt (pAkt)"}, {"measurement": "Protein phosphorylation changes, in words", "setting": "[2]", "result": "increases the phosphorylation of sterile 20-like kinase and tramtrack"}]}]}
